Fh CTSL1 inh = cathepsin L1 inhibition, PFM18AAP counter-screen | recombinant F. hepatica cathepsin L1, Z-Leu-Arg-MCA fluorescence | inhibition, % at 5.96 µM | AID 1906 | 300,000 tested, 0.49% active;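 active = inhibition above the mean of all tested compounds plus 3 SD, set per screening campaign, cut at about 17% in these data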;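 also: 0% = plate median of test compound wells and 100% = 1 µM Z-Phe-Ala-diazomethylketone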
CHOP inh = inhibitors of CHOP induction in ER stress response; CHO-K1 CHOP-promoter luciferase, tunicamycin-induced, 15-18 h; inhibition, % at 10 µM; 220,000 tested, 3.8% active; AID 2732;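 active = compounds that reduced the stress-induced luciferase reporter signal by more than about 70% of percent inhibition, limit read from the data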;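 also: 0% = tunicamycin plus vehicle and 100% = wells without tunicamycin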
UCH37 inh = inhibitors of human deubiquitinating enzyme UCH37; Q9Y5K5; purified proteasome/UCH37, Ub-AMC cleavage fluorescence; inhibition, % (concentration not given with the values); 330,000 tested, 0.33% active;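 active = mean inhibition over replicate wells above about 20%, limit read from the data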;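 also: 0% = compound-free wells with enzyme and 100% = wells lacking proteasome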
Target sequence (Q9Y5K5 whole entry, looked up): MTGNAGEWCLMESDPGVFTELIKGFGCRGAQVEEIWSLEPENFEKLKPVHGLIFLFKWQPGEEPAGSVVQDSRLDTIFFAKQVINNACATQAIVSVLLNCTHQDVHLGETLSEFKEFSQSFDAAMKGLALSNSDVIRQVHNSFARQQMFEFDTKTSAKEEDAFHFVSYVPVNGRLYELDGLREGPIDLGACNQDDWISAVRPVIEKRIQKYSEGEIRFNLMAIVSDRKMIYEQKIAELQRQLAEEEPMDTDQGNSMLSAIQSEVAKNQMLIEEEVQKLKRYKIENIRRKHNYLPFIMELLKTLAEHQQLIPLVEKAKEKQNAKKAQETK
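system = Proteasome-associated human UCH37 deubiquitinase | amount = 0.15 nM proteasome as dispensed | medium = pH 7.4 Tris-HCl (50 mM) with ovalbumin, ATP-MgCl2, DTT | incubation = 30 min preincubation with enzyme, 25 min cleavage at room temperature | detection = AMC fluorescence 355/460 nm | read-out basis = percent inhibition | controls = no-proteasome and no-compound wells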
UPR XBP1 act = activators of adaptive arm of unfolded protein response (XBP1); CHO-XBP1 luciferase reporter, IRE1-XBP1 UPR activation, luminescence; percent of tunicamycin response, DMSO as zero; activation, % at 20 µM; 330,000 tested, 0.33% active;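 active = versus positive control, 20 µM dose yields 30% or more activation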;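 also: 100% = tunicamycin at 10 µg/mL and 0% = DMSO only wells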
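Material: CHO cell line with stable XBP1 luciferase reporter; buffer or medium: F12 medium containing 10% fetal bovine serum; compound: single point, 20 µM final compound, 1% DMSO; incubation: 6 h treatment, 37 °C; measured by: glow luminescence from Steady-Glo reagent; evaluation: activation, % of tunicamycin; control set: tunicamycin high, DMSO low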
UPR CHOP act = apoptotic UPR (CHOP) activation. CHO-CHOP luciferase reporter, luminescence; percent of tunicamycin response over DMSO baseline. activation, % at 10 µM. 330,000 tested, 0.34% active. AID 449763;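 active = at 10 µM dose, activation of 40% or more, normalized to positive control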;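 also: 100% = tunicamycin at 10 µg/mL and 0% = DMSO alone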
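assay system = CHO CHOP reporter cells | amount = 500 CHO-CHOP cells per well | buffer or medium = F12 with 10% FBS | incubation = 16-18 h cell attachment, then 6 h compound exposure, 37 °C | detection = luminescence read with Steady-Glo | read-out = percent activation relative to tunicamycin control | controls = tunicamycin high control, DMSO low control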
An asterisk follows results filed as active; x = no result shown. The full list was thinned out, with hits kept by preference.

SMILES | Fh CTSL1 inh | CHOP inh | UCH37 inh | UPR XBP1 act | UPR CHOP act
O=C(c1cnc(N2CCN(c3ccccn3)CC2)c2ccccc12)N1CCN(c2cccc(Cl)c2)CC1 | -1.8 | 77.2* | -8.4 | 0.2 | 10.1
COc1cc(C(C#N)N2N=C(c3ccccc3)CC2c2ccccc2)ccc1O (stereo not drawn) | 1.9 | 56.4 | -1.1 | 3.3 | 1.9
CCN1CCc2c(sc(NC(=O)Nc3ccc(Cl)c(Cl)c3)c2C(N)=O)C1 | 11.6 | 70.3* | -56.0 | x | x
Cc1ccc(N(C(=O)Cc2c[nH]c3ccccc23)C(C(=O)NC2CCCCC2)c2ccco2)cc1 (stereo not drawn) | 3.4 | 87.9* | 3.9 | 5.7 | 2.3
CCn1c(SCC(=O)Nc2cc(C)on2)nc2sc3c(c2c1=O)CCCC3 | 1.7 | 107.3* | 0.4 | -3.2 | -1.4
Cc1ccc2nc3c(cc(C(=O)NCc4ccco4)c(=N)n3Cc3ccco3)c(=O)n2c1 | 19.4* | 13.2 | -19.8 | -1.6 | 2.8
Cc1ccccc1C=NN1C(=O)CSC1=S | x | x | 10.0 | x | x
CC(C)CC(=O)Nc1cc2nn(-c3ccccc3)nc2cc1Cl | -2.8 | 85.4* | -64.6 | -0.1 | 2.6
O=C1NC(=O)/C(=C/c2cccc([N+](=O)[O-])c2)N1 | -1.8 | 10.5 | x | -4.2 | -1.3
O=C(O)Cn1cc(/C=C/[N+](=O)[O-])c2ccccc21 | 1.2 | -16.5 | 0.0 | -0.1 | -0.9
O=C1c2cccc3cccc(c23)C(=O)N1CCN1CCN(C(=S)Nc2ccc(F)cc2)CC1 | 7.1 | 22.3 | x | 26.4 | 43.0*
CCN(C(=O)CSc1nnc(Cc2ccccc2F)n1N)C1CCS(=O)(=O)C1 (stereo not drawn) | 1.1 | -1.8 | 27.2* | -3.2 | -0.5
COc1ccc(Cn2c(O)c(C=Nc3ccccc3)c3ccccc3c2=O)cc1 | 2.0 | 40.4 | x | 0.9 | -0.5
CCOC(=O)/C=C/C(=O)NNC(=O)c1ccccc1Cl | 45.9* | 23.1 | -1.7 | 0.0 | -3.0
Cc1ccccc1OCc1nc2ccccc2c(=O)n1N=Cc1cn[nH]c1-c1ccc(Br)cc1 | x | x | 0.6 | x | x
Cc1ccc2cc3c(NC(=O)c4ccco4)nn(CC(C)C)c3nc2c1 | -3.8 | 70.2* | -23.6 | 1.6 | -1.9
O=C1c2ccccc2-c2nnc(-c3ccc(F)cc3)cc21 | 5.3 | 18.1 | 2.4 | -6.9 | -3.0
CCNCCNc1ccc(Cl)cc1[N+](=O)[O-] | 36.0* | x | 7.5 | -0.1 | 0.4
O=S(=O)(c1ccc(Cl)c(C(F)(F)F)c1)N1CCN(c2ccccn2)CC1 | -0.5 | 71.5* | 1.9 | -2.6 | -1.1
CCOC(=O)c1c(-c2ccc(C)o2)csc1NC(=O)CN(C)CC(=O)Nc1ccc(C)cc1 | 0.8 | 89.4* | -0.6 | -2.1 | 0.6
COc1ccc(C=NNC(=O)CC(=O)Nc2cccc(Cl)c2)cc1OC | x | x | 0.8 | x | x
Cc1ccc(/C=C/C(=O)c2ccccc(=O)c2O)cc1C | -5.0 | 70.8* | 0.8 | x | x
COCc1cc(=O)[nH]c(N=C(N)Nc2ccccc2C)n1 | x | x | 29.2* | x | x
Cc1ccc(NC(=O)c2nc[nH]c2C(=O)N2CCc3ccccc3C2)cc1 | x | x | -2.4 | -4.4 | 4.0
COc1ccc(OC)c(-c2cc(C3CCN(c4cc(Cl)nc(N)n4)CC3)[nH]n2)c1 | 0.4 | 72.8* | 2.2 | 4.5 | 1.2
SMILES | Fh CTSL1 inh | CHOP inh | UCH37 inh | UPR XBP1 act | UPR CHOP act
CCc1nc(N(CC)CC)c2oc3ccccc3c2n1 | 2.0 | 91.0* | 0.0 | 3.9 | 0.7
CCCSc1nc2c(cnn2-c2ccc(C)c(C)c2)c(=O)[nH]1 | -2.4 | 29.3 | 4.1 | 8.3 | 1.5
Cc1ccc2nc(-c3ccccc3)cn2c1 | -2.2 | 76.5* | -7.7 | -16.9 | -10.9
COc1ccc(N=Cc2c(O)n(-c3ccc(OC)cc3)c(=O)c3ccccc23)cc1 | 1.9 | 72.4* | -114.6 | 19.6 | 1.9
CCC(C(=O)Oc1c(C(C)C)cccc1C(C)C)c1ccccc1 (stereo not drawn) | x | x | 32.6* | -3.7 | 1.2
CCCN1C(=O)C2(C(C(=O)c3ccc(C)o3)=C(O)C(=O)N2CCCN2CCOCC2)c2ccccc21 (stereo not drawn) | -2.9 | 12.5 | 20.8* | -0.8 | 0.8
Cc1ccc(C=NNC(=O)C(C)NC(=O)c2ccccc2)cc1 (stereo not drawn) | x | x | 4.8 | x | x
O=C(NNC1=Nc2cccc3cccc1c23)c1ccccc1Br | 4.7 | 89.9* | -0.1 | 1.5 | -0.4
Brc1ccc(-c2ccc(C=NNc3nc4ccccc4[nH]3)o2)cc1 | x | x | -125.3 | x | x
COC(=O)CCSc1cc(NCCOC(C)=O)c([N+](=O)[O-])c2nonc12 | -2.0 | -11.1 | 10.7 | -1.8 | -1.5
COc1ccc(OCC(=O)NN=C/C=C/c2ccccc2)cc1 | x | x | 1.0 | x | x
Oc1ccc(C=NNc2ccccc2)cc1 | x | x | -0.8 | x | x
CC(OC(=O)c1ccc(=O)n(Cc2ccccc2)n1)C(=O)Nc1cccc(Cl)c1 (stereo not drawn) | 16.8* | x | 4.4 | -3.9 | 1.0
Cc1cc(C)n2nc(C(=O)NN=Cc3c4ccccc4cc4ccccc34)nc2n1 | x | x | -19.5 | x | x
CC(C)CC(NC(=O)C1CCC(C)CC1)C(=O)NCCN1CCOCC1 (stereo not drawn) | 59.7* | x | 2.7 | -6.4 | 2.3
Cc1ccc(C(=O)Nc2ccccc2C(=O)NCc2cccnc2)cc1 | -3.9 | x | -2.4 | -0.9 | -1.2
CCCc1nc(C)cc(N2CCN(c3ccccc3)CC2)n1 | -2.2 | x | 4.4 | -1.2 | 1.5
O=C(CSCc1ccccc1)N1CCN(c2ccccc2)CC1 | -12.1 | -5.6 | 0.2 | -0.6 | 1.9
COC(=O)c1sccc1NN=C(C)c1ccc(F)c(Cl)c1 | x | x | -11.8 | x | x
O=C(CCC1CCCCC1)Nc1ccccc1O | -1.1 | 73.1* | 2.4 | 4.5 | 3.1
CCCCCCC1CC(CC(=O)Nc2ccc([N+](=O)[O-])cc2)C(=O)O1 (stereo not drawn) | 4.2 | 94.8* | 1.5 | -2.6 | 0.6
Cc1cc(=O)oc(C)c1C(=O)O | 2.0 | 40.7 | 1.4 | -1.2 | 0.8
Cc1nc2ccccc2c(=O)n1N=Cc1ccccc1 | x | x | 0.0 | x | x
COc1cccc(C=NNC(=O)c2ccc(=O)n(C)c2)c1OC | x | x | -1.3 | x | x
CCCOc1ccc(-c2c(C(=O)NN=Cc3cccs3)nnn2-c2nonc2N)cc1 | x | x | 2.9 | x | x
O=c1c2ccc(Cl)cc2nc(-c2cccc(C(F)(F)F)c2)n1O | 0.6 | 73.6* | 4.8 | 4.5 | 19.7
CCOC(=O)C1CCCN(S(=O)(=O)c2ccc(F)c(C(=O)Nc3ccc(F)c(F)c3)c2)C1 (stereo not drawn) | -0.6 | 76.3* | 2.0 | -1.3 | -0.4
CC1CCCC(NC(=O)COC(=O)c2ccc([N+](=O)[O-])o2)C1C (stereo not drawn) | x | x | 12.7 | 0.3 | -1.6
Cc1ccc(Nc2nc(C)c(CCC(C)C)c(=O)[nH]2)cc1 | -2.7 | 78.0* | 1.9 | -6.7 | 1.9

From PubChem
